Measured values reported in ChEMBL document CHEMBL3585281, “Antibacterial Labdane Diterpenoids from Vitex vestita” (2015).
In brackets after ≈: the same amount, converted by molar mass.

Key:
Type in all cases: functional
[1] = tested on: Staphylococcus aureus; assay: Antibacterial activity against Staphylococcus aureus CIP 483 after 18 hrs by agar dilution method; conditions: CIP 483, 18 h
How it was run: (§1)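 Agar-dilution MIC against Gram-positive strains. Compounds in DMSO, geometric dilutions giving final 100−0.75 mg/L in Mueller Hinton agar. Strains grown 18 h at 37 °C in trypticase soy broth, diluted in sterile water, spotted by Steers inoculator (about 1000 UFC/spot). Plates incubated 18 h at 37 °C; DMSO blank; ofloxacin positive control. MIC = lowest concentration with no visible growth.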

[2] = tested on: Staphylococcus intermedius; assay: Antibacterial activity against Staphylococcus intermedius N987 after 18 hrs by agar dilution method; conditions: N987, 18 h; how it was run: as §1
[3] = tested on: Listeria monocytogenes; assay: Antibacterial activity against Listeria monocytogenes CIP 103575 after 18 hrs by agar dilution method; conditions: CIP 103575, 18 h; how it was run: as §1
[4] = tested on: Staphylococcus aureus; assay: Antibacterial activity against Staphylococcus aureus ATCC 25923 after 18 hrs by agar dilution method; conditions: ATCC 25923, 18 h; how it was run: as §1
[5] = tested on: Staphylococcus aureus; assay: Antibacterial activity against Staphylococcus aureus CRBIP 2121 after 18 hrs by agar dilution method; conditions: CRBIP 2121, 18 h; how it was run: as §1
[6] = tested on: Bacillus cereus; assay: Antibacterial activity against Bacillus cereus CIP 6624 after 18 hrs by agar dilution method; conditions: CIP 6624, 18 h; how it was run: as §1
[7] = tested on: Staphylococcus aureus; assay: Antibacterial activity against Staphylococcus aureus CIP 5710 after 18 hrs by agar dilution method; conditions: CIP 5710, 18 h; how it was run: as §1
[8] = tested on: Mammaliicoccus sciuri; assay: Antibacterial activity against Staphylococcus sciuri N993 after 18 hrs by agar dilution method; conditions: N993, 18 h; how it was run: as §1
[9] = tested on: Listeria monocytogenes; assay: Antibacterial activity against Listeria monocytogenes N783 after 18 hrs by agar dilution method; conditions: N783, 18 h; how it was run: as §1
[10] = tested on: Enterococcus avium; assay: Antibacterial activity against Enterococcus avium CIP 104053 after 18 hrs by agar dilution method; conditions: CIP 104053, 18 h; how it was run: as §1
[11] = tested on: Staphylococcus aureus; assay: Antibacterial activity against Staphylococcus aureus ATCC 9144 oxford after 18 hrs by agar dilution method; how it was run: as §1
[12] = tested on: Listeria monocytogenes; assay: Antibacterial activity against Listeria monocytogenes N836 after 18 hrs by agar dilution method; conditions: N836, 18 h; how it was run: as §1
[13] = tested on: Enterococcus faecalis; assay: Antibacterial activity against Enterococcus faecalis N518 after 18 hrs by agar dilution method; conditions: N518, 18 h; how it was run: as §1
[14] = tested on: Enterococcus faecium; assay: Antibacterial activity against Enterococcus faecium CIP 103014 after 18 hrs by agar dilution method; conditions: CIP 103014, 18 h; how it was run: as §1
[15] = tested on: Listeria innocua; assay: Antibacterial activity against Listeria innocua E044 after 18 hrs by agar dilution method; conditions: E044, 18 h; how it was run: as §1
[16] = tested on: Listeria monocytogenes; assay: Antibacterial activity against Listeria monocytogenes N851 after 18 hrs by agar dilution method; conditions: N851, 18 h; how it was run: as §1
[17] = tested on: Staphylococcus epidermidis; assay: Antibacterial activity against Staphylococcus epidermidis CIP 53124 after 18 hrs by agar dilution method; conditions: CIP 53124, 18 h; how it was run: as §1
[18] = tested on: Enterococcus faecium; assay: Antibacterial activity against Enterococcus faecium CIP 107387 after 18 hrs by agar dilution method; conditions: CIP 107387, 18 h; how it was run: as §1
[19] = tested on: Staphylococcus aureus; assay: Antibacterial activity against Staphylococcus aureus CIP 7625 after 18 hrs by agar dilution method; conditions: CIP 7625, 18 h; how it was run: as §1
[20] = tested on: Staphylococcus saprophyticus; assay: Antibacterial activity against Staphylococcus saprophyticus E260 after 18 hrs by agar dilution method; conditions: E260, 18 h; how it was run: as §1
[21] = tested on: Enterococcus gallinarum; assay: Antibacterial activity against Enterococcus gallinarum N489 after 18 hrs by agar dilution method; conditions: N489, 18 h; how it was run: as §1
[22] = tested on: HCT-116; assay: Cytotoxicity against human HCT116 cells assessed as growth inhibition at 10^-6 M after 72 hrs by MTS assay relative to control; conditions: HCT-116, 72 h, read-out: GI
How it was run: (§2)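 Cells from ATCC; HCT-116 grown in RPMI 1640 and MRC5 in DMEM, each with 10% FCS and 1% glutamine, 37 °C, 5% CO2. Seeded at 2.5 × 10^3 cells/well, cultured 24 h, then exposed to compounds at 1 and 10 μM final for 72 h. MTS read-out, absorbance 490 nm; percent index from treated/control OD490 × 100, three experiments.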

[23] = tested on: Enterococcus casseliflavus; assay: Antibacterial activity against Enterococcus casseliflavus N487 after 18 hrs by agar dilution method; conditions: N487, 18 h; how it was run: as §1
[24] = tested on: Enterococcus gallinarum; assay: Antibacterial activity against Enterococcus gallinarum N492 after 18 hrs by agar dilution method; conditions: N492, 18 h; how it was run: as §1
[25] = tested on: Bacillus spizizenii; assay: Antibacterial activity against Bacillus subtilis ATCC 6633 after 18 hrs by agar dilution method; conditions: ATCC 6633, 18 h; how it was run: as §1
[26] = tested on: Enterococcus casseliflavus; assay: Antibacterial activity against Enterococcus casseliflavus CIP 103018 after 18 hrs by agar dilution method; conditions: CIP 103018, 18 h; how it was run: as §1
[27] = tested on: MRC5; assay: Cytotoxicity against human MRC5 cells assessed as growth inhibition at 10^-5 M after 72 hrs by MTS assay relative to control; conditions: MRC5, 72 h, read-out: GI; how it was run: as §2
[28] = tested on: Enterococcus faecalis; assay: Antibacterial activity against Enterococcus faecalis CIP 103214 after 18 hrs by agar dilution method; conditions: CIP 103214, 18 h; how it was run: as §1
[29] = tested on: MRC5; assay: Cytotoxicity against human MRC5 cells assessed as growth inhibition at 10^-6 M after 72 hrs by MTS assay relative to control; conditions: MRC5, 72 h, read-out: GI; how it was run: as §2
[30] = tested on: Enterococcus faecalis; assay: Antibacterial activity against Enterococcus faecalis N520 after 18 hrs by agar dilution method; conditions: N520, 18 h; how it was run: as §1
[31] = tested on: Enterococcus durans; assay: Antibacterial activity against Enterococcus durans CIP 104999 after 18 hrs by agar dilution method; conditions: CIP 104999, 18 h; how it was run: as §1
[32] = tested on: Staphylococcus lugdunensis; assay: Antibacterial activity against Staphylococcus lugdunensis ATCC 43809 after 18 hrs by agar dilution method; conditions: ATCC 43809, 18 h; how it was run: as §1
[33] = tested on: Enterococcus faecium; assay: Antibacterial activity against Enterococcus faecium N823 after 18 hrs by agar dilution method; conditions: N823, 18 h; how it was run: as §1
[34] = tested on: Bacillus cereus; assay: Antibacterial activity against Bacillus cereus N349 after 18 hrs by agar dilution method; conditions: N349, 18 h; how it was run: as §1
[35] = tested on: Enterococcus faecalis; assay: Antibacterial activity against Enterococcus faecalis N491 after 18 hrs by agar dilution method; conditions: N491, 18 h; how it was run: as §1
[36] = tested on: Enterococcus gallinarum; assay: Antibacterial activity against Enterococcus gallinarum CIP 105985 after 18 hrs by agar dilution method; conditions: CIP 105985, 18 h; how it was run: as §1
[37] = tested on: Enterococcus faecium; assay: Antibacterial activity against Enterococcus faecium N733 after 18 hrs by agar dilution method; conditions: N733, 18 h; how it was run: as §1
[38] = tested on: Bacillus cereus; assay: Antibacterial activity against Bacillus cereus N190 after 18 hrs by agar dilution method; conditions: N190, 18 h; how it was run: as §1
[39] = tested on: Staphylococcus aureus; assay: Antibacterial activity against Staphylococcus aureus CIP 53156 after 18 hrs by agar dilution method; conditions: CIP 53156, 18 h; how it was run: as §1
[40] = tested on: Bacillus cereus; assay: Antibacterial activity against Bacillus cereus N258 after 18 hrs by agar dilution method; conditions: N258, 18 h; how it was run: as §1
[41] = tested on: Staphylococcus saprophyticus; assay: Antibacterial activity against Staphylococcus saprophyticus CIP 76125 after 18 hrs by agar dilution method; conditions: CIP 76125, 18 h; how it was run: as §1
[42] = tested on: Staphylococcus haemolyticus; assay: Antibacterial activity against Staphylococcus haemolyticus CIP 8156 after 18 hrs by agar dilution method; conditions: CIP 8156, 18 h; how it was run: as §1
[43] = tested on: Corynebacterium striatum; assay: Antibacterial activity against Corynebacterium striatum N840 after 18 hrs by agar dilution method; conditions: N840, 18 h; how it was run: as §1
[44] = tested on: HCT-116; assay: Cytotoxicity against human HCT116 cells assessed as growth inhibition at 10^-5 M after 72 hrs by MTS assay relative to control; conditions: HCT-116, 72 h, read-out: GI; how it was run: as §2
[45] = tested on: Enterococcus faecium; assay: Antibacterial activity against Enterococcus faecium N490 after 18 hrs by agar dilution method; conditions: N490, 18 h; how it was run: as §1
[46] = tested on: Staphylococcus aureus; assay: Antibacterial activity against Staphylococcus aureus CIP 53154 after 18 hrs by agar dilution method; conditions: CIP 53154, 18 h; how it was run: as §1
[47] = tested on: Enterococcus faecalis; assay: Antibacterial activity against Enterococcus faecalis CIP 104676 after 18 hrs by agar dilution method; conditions: CIP 104676, 18 h; how it was run: as §1
[48] = tested on: Streptococcus agalactiae; assay: Antibacterial activity against Streptococcus agalactiae CIP 103227 after 18 hrs by agar dilution method; conditions: ATCC 13813, 18 h; how it was run: as §1
[49] = tested on: Enterococcus hirae; assay: Antibacterial activity against Enterococcus hirae CIP 5855 after 18 hrs by agar dilution method; conditions: CIP 5855, 18 h; how it was run: as §1
[50] = tested on: Enterococcus faecium; assay: Antibacterial activity against Enterococcus faecium N507 after 18 hrs by agar dilution method; conditions: N507, 18 h; how it was run: as §1

MIC [1]: > 188 µM | MIC [2]: > 188 µM | MIC [3]: > 188 µM | MIC [4]: > 188 µM | MIC [5]: > 188 µM | MIC [6]: ≤ 188 µM | MIC [7]: > 188 µM | MIC [8]: > 188 µM | MIC [9]: > 188 µM | MIC [10]: > 188 µM | MIC [11]: > 188 µM | MIC [12]: > 188 µM | MIC [13]: 50 µM (≈ 15.9 µg/mL) | MIC [14]: > 188 µM | MIC [15]: > 188 µM | MIC [16]: > 188 µM | MIC [17]: > 188 µM | MIC [18]: > 188 µM | MIC [19]: > 188 µM | MIC [20]: > 188 µM | MIC [21]: > 188 µM | MIC [23]: > 188 µM | MIC [24]: > 188 µM | MIC [25]: > 188 µM | MIC [26]: > 188 µM | MIC [28]: 50 µM (≈ 15.9 µg/mL) | MIC [30]: 50 µM (≈ 15.9 µg/mL) | MIC [31]: 50 µM (≈ 15.9 µg/mL) | MIC [32]: > 188 µM | MIC [33]: 50 µM (≈ 15.9 µg/mL) | MIC [34]: ≤ 188 µM | MIC [35]: 50 µM (≈ 15.9 µg/mL) | MIC [36]: > 188 µM | MIC [37]: 50 µM (≈ 15.9 µg/mL) | MIC [38]: ≤ 188 µM | MIC [39]: > 188 µM | MIC [40]: ≤ 188 µM | MIC [41]: > 188 µM | MIC [43]: > 188 µM | MIC [45]: ≤ 188 µM | MIC [46]: > 188 µM | MIC [47]: 50 µM (≈ 15.9 µg/mL) | MIC [48]: 50 µM (≈ 15.9 µg/mL) | MIC [49]: > 188 µM | MIC [50]: 50 µM (≈ 15.9 µg/mL)
Structure (SMILES): C=C1CC[C@H]2C(C)(C)CCC[C@]2(C)[C@H]1C[C@@H](O)C1=CC(=O)OC1
inhibition of growth at 1 µM [22]: 3% | inhibition of growth at 10 µM [27]: 86% | inhibition of growth at 1 µM [29]: 34% | MIC [42]: > 188 µM | inhibition of growth at 10 µM [44]: 68%
